# Bioassay records (PubChem BioAssay)
# hERG protect – shields human hERG channel from block by proarrhythmic agents | CHO-hERG, FluxOR thallium flux, dofetilide IC70 present | activation (rescue from dofetilide block), less the hit threshold, % at 10 µM | 310,000 tested, 0.51% active;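 active = activation above the mean of controls blocked by dofetilide plus 5 SD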;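 note: thallium influx through hERG after potassium depolarization seen as dye fluorescence rise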
# Kir21 block – Kir2.1 (mouse) channel inhibition | P35561 | HEK293-Kir2.1, FluxOR thallium flux fluorescence; active compounds read low | B-score at 10 µM | 310,000 tested, 0.85% active | AID 1672;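 active = fluorescence ratio B-score at or below minus 3 SD of library scores, with starting-brightness B-score within 2 SD, cut at about -4.2 in these data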;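 note: channel flux triggered by added potassium and thallium sulfate stimulus; B-score of peak minus minimum fluorescence over baseline after thallium stimulus; more negative B-score means stronger Kir2.1 block with less thallium influx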
# KCNQ1 act – potentiators or activators of human KCNQ1 potassium channel. P51787. CHO-K1 KCNQ1, thallium flux FluxOR fluorescence; active compounds read high. B-score at 10 µM. 310,000 tested, 0.35% active;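 active = fluorescence ratio B-score, a plate-corrected score, at least three library SD, with initial intensity B-score within 5 SD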
#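 Assay system: CHO-K1 cells stably expressing KCNQ1. Medium: assay buffer for compound exposure, DMSO matched across wells. Timing: 37 °C overnight plating, 90-min dark dye load, 20-min compound pretreatment. Signal: kinetic FluxOR fluorescence, 10 s baseline plus 110 s post-stimulus.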
# KCNQ1 inh – inhibitors of human KCNQ1 potassium channel; P51787; CHO-K1 KCNQ1, FluxOR thallium flux fluorescence; active compounds read high; B-score at 10 µM; 310,000 tested, 1.3% active;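 active = compounds whose thallium flux B-score, printed positive for inhibition, exceeds three library SD while starting fluorescence stays within three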;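 note: channel opened by potassium depolarization with thallium stimulus after 20 min compound exposure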
# KCNK9 inh – human KCNK9 channel inhibition. HEK293 KCNK9, FluxOR thallium flux fluorescence; active compounds read low. B-score at 10 µM. 310,000 tested, 1.2% active. AID 488922;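 active = ratio B-score over 3 SD below the library mean, with starting fluorescence within 5 SD of its mean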;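 note: negative B-score means less thallium flux so channel inhibition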
# KCNK3 block – human KCNK3 channel inhibition, primary screen. O14649. CHO-KCNK3 thallium flux, FluxOR fluorescence; active compounds read low. B-score at 10 µM. 340,000 tested, 0.84% active. AID 602410;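 active = B-score under library mean minus 4 SD, starting fluorescence ratio at most library mean plus 5 SD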;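 note: more negative B-score means stronger inhibition of thallium flux through KCNK3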
# KCNK9 inh conf – human KCNK9 inhibitor confirmation. shares compounds with KCNK9 inh. inhibition, % at 10 µM. HEK293 KCNK9 cells, FluxOR thallium flux fluorescence. 4,900 tested, 43% active;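 active = thallium signal inhibited by more than 5 SD of the compound-free buffer control wells, on both duplicate plates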;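 note: 0% = assay buffer control wells without compound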
# Kir2-1 spec – tests whether KCNK9 modulators also affect mouse Kir2.1; shares compounds with KCNK9 inh; Kir2.1 cells, FluxOR thallium flux fluorescence; inhibition, % at 10 µM; 4,900 tested, 4% active;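 active = thallium signal drop more than 5 SD beyond the mean of the no-compound control wells, seen in both duplicate plates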;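 note: signal is fluorescence rise after thallium addition divided by baseline fluorescence; plate controls were assay buffer only for no effect and full block by chlorpromazine control for full effect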
# KCNK9 uninduced – second counter-screen for KCNK9 modulators: effect in non-induced cells; shares compounds with KCNK9 inh; non-induced KCNK9-HEK293, FluxOR thallium flux; inhibition, % at 10 µM; 4,900 tested, 40% active;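 active = thallium signal drop beyond 5 SD of the untreated control mean, on both duplicate plates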;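 note: plate controls were buffer only IC0 wells for no effect and SID17386958 at its maximal inhibitory level for full effect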
# * marks the source's active call; other numbers are inactive results; i = inactive; nt = no result given. Shown are actives, neighbours in structure and some others; about 3.7% of the full set was active somewhere.
SMILES,hERG protect,Kir21 block,KCNQ1 act,KCNQ1 inh,KCNK9 inh,KCNK3 block,KCNK9 inh conf,Kir2-1 spec,KCNK9 uninduced
CN(C(=O)c1cccc(NC(=O)Cc2ccc(NC(=O)C3CCCN(C(=O)C4CCCC4)C3)cc2)c1)C1CC1 (stereo not drawn),nt,nt,nt,nt,nt,i,nt,nt,nt
Clc1cc(Cl)cc(Nc2ncn[nH]2)c1,-7,0.69,i,i,i,i,nt,nt,nt
Cc1cccc(C(=O)Nc2sc(-c3ccccc3)cc2C(=O)O)c1,-22,-1.2,i,i,i,i,i,i,i
Cc1ccc2c(c1)C1CN(C)CCC1N2C(=O)c1cccc(S(=O)(=O)N(C)C)c1 (stereo not drawn),-20,1.1,i,i,i,i,nt,nt,nt
COC(=O)NNC(=O)c1ccc(C(C)(C)C)cc1,-5,-1.4,i,i,i,i,nt,nt,nt
Cc1ccc(NC(=O)CSc2nnc(Cc3csc(C)n3)o2)cc1,nt,nt,nt,nt,nt,i,nt,nt,nt
CN(C)CCSc1nc2cc(S(=O)(=O)N3CCCCC3)ccc2o1,nt,nt,nt,nt,nt,i,nt,nt,nt
CC1CCCN(C(=O)Cc2cn(Cc3cccc(Cl)c3)c3ccccc23)C1 (stereo not drawn),-5,-2,i,i,-14*,i,72%*,46%*,37%*
Cc1ccccc1OCC(=O)NC(=S)Nc1cccc2cc(O)ccc12,-9,1.4,i,i,-8.9*,i,52%*,i,i
CCc1nn(CC(=O)N2CCN(c3ccc(F)cc3)CC2)c(=O)c2cc3occc3n12,-3,-1,i,i,i,i,nt,nt,nt
COc1ccc(C(=O)Nc2ccccc2C(N)=O)cc1,-7,0.3,i,i,i,i,nt,nt,nt
CCCC(=O)OC(C(=O)Nc1cc(C(F)(F)F)ccc1Cl)c1ccccc1 (stereo not drawn),-12,1.1,i,i,-13*,i,46%*,i,46%*
CCOC(=O)[C@@H]1[C@H]2COc3ccc(Br)cc3[C@H]2N2C(=O)N(c3cccc(Cl)c3)C(=O)[C@]12C,-8,-0.85,i,i,-11*,i,73%*,i,28%*
CCN1C(=O)/C(=C\c2nc3ccccc3c(=O)n2CC)c2ccccc21,-15,0.07,i,i,i,i,i,i,i
CCCn1c(=O)n(N)c2ccccc21,-7,1.1,i,i,i,i,nt,nt,nt
CC(NC(=O)Cn1nc(C(F)(F)F)c2c1CCC2)c1ccccc1 (stereo not drawn),-4,-0.17,i,i,i,i,i,i,30%*
COc1cccc([C@@H]2Oc3ccc(OC)cc3C(=O)[C@H]2OC(=O)N[C@H](C)C2CCCCC2)c1,-6,0.05,i,i,-8.7*,nt,49%*,i,42%*
C#CCn1c(S(=O)(=O)Cc2ccc(F)cc2)nc(-c2ccccc2)c1-c1ccccc1,-12,0.7,i,i,-14*,i,61%*,i,31%*
CNC(=O)c1cc(S(=O)(=O)N2CC(C)OC(C)C2)ccc1N1CCCCC1 (stereo not drawn),-4,-0.08,i,i,i,i,nt,nt,nt
NC(=O)c1cccc2c1C(=O)N(C1CCCCC1)C2,-11,-0.04,i,i,i,i,nt,nt,nt
COc1cc2c(c(OC)c1O)C(=O)CO2,-4,0.37,i,i,i,i,nt,nt,nt
Cc1ccc(NC(=O)c2sc3ncnc(N4CCN(c5ccccn5)CC4)c3c2C)c(C)c1,-21,1,i,i,i,i,nt,nt,nt
Cc1ccc(CNS(=O)(=O)c2cc3c4c(c2)C(C)C(=O)N4CCC3)cc1 (stereo not drawn),-12,-0.9,i,i,i,i,nt,nt,nt
O=C(COC(=O)COc1ccccc1)NCc1ccc2c(c1)OCO2,nt,nt,nt,nt,nt,i,nt,nt,nt
Cn1c(SCc2ccccc2Cl)nc2ccccc21,-10,1.4,i,i,-8.4*,i,66%*,i,i
SMILES,hERG protect,Kir21 block,KCNQ1 act,KCNQ1 inh,KCNK9 inh,KCNK3 block,KCNK9 inh conf,Kir2-1 spec,KCNK9 uninduced
O=c1[nH]c(C(F)(F)C(F)(F)C(F)(F)F)no1,nt,nt,nt,nt,nt,i,nt,nt,nt
Fc1ccc(CNC(=S)NC2CCCCCC2)cc1,-8,-0.99,i,i,i,i,nt,nt,nt
O=c1oc2ccccc2c(O)c1Cc1cc(Cl)c2cccnc2c1O,-5,1.2,i,i,i,i,i,i,i
Cc1ccc(CNC(=O)CC(C)S(=O)(=O)c2ccc3c(c2)NC(=O)CS3)o1 (stereo not drawn),-8,-1.3,i,i,i,i,nt,nt,nt
O=C(c1cc(COc2ccc(F)cc2F)on1)N1CC[C@@H]2CCCC[C@H]2C1,-13,-0.09,i,i,i,i,i,i,i
CC(C)Oc1ccc(CNC(=O)Cn2c(=O)oc3ccccc32)cc1,1,0.59,i,i,i,i,nt,nt,nt
Cc1occc(=O)c1OCc1ccc(Cl)cc1Cl,-10,-1.7,i,i,i,i,nt,nt,nt
c1ccc(COc2cccc(CN3CCN(c4ccccn4)CC3)c2)cc1,-20,0,i,i,-9.1*,i,35%*,i,27%*
O=C(NNC(=S)NC(=O)c1ccco1)c1ccc(F)cc1,-8,-0.18,i,i,i,i,nt,nt,nt
COC(=O)[C@H](CCSC)NC(=O)Cn1cc(C)c(=O)[nH]c1=O,nt,nt,nt,nt,nt,i,nt,nt,nt
CCCn1nc(NC(=O)c2cccs2)c2cc3cc(OC)ccc3nc21,-5,0.32,i,i,-10*,i,i,i,i
O=C(O)CN1C(=O)/C(=C\c2cc(Br)ccc2OCc2ccc(Cl)cc2Cl)SC1=S,-13,1.1,i,i,i,i,nt,nt,nt
COc1c(C)cc(C(=O)C2CCCN(C(=O)/C=C/c3ccccn3)C2)cc1C (stereo not drawn),-16,-0.45,i,i,i,i,i,i,i
Cn1c(Oc2ccc(F)cc2)c(C=O)c2ccccc21,-4,-2.5,i,i,i,i,nt,nt,nt
